Compounds with a hit are over-represented: about 5.1% of the library has one in this group of screens.
STAT3 act – increases IL-6 driven STAT3 reporter signal; activation (% of control), % at 5.6 µM; 190,000 tested, 0.91% active; AID 871; U3A cells, IL-6 STAT3-luciferase reporter, luminescence; 100% = signal with IL-6 EC80 alone;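 active = activation above the screen-wide mean of compound activation plus 3 SD, cut at about 130% in these data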;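 also: 0% = background luminescence of wells with medium and substrate only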
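Detection: reporter luminescence signal / Assay system: STAT1-lacking human U3A cells, STAT3 luciferase reporter / Incubation: compound pre-incubation 1 h before IL-6, then 6 h stimulation at 37 °C / Control set: IL-6-only high control / Read-out: % activation relative to IL-6 control / Probe or stimulus: Interleukin-6, 33 ng/mL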
STAT1 inh – STAT1 signaling inhibition. inhibition, % at 5.5 µM. AID 920. NIH 3T3 STAT1-luciferase reporter, IFN-gamma, luminescence. 200,000 tested, 0.35% active;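 active = inhibition above a set limit, the mean inhibition across all tested compounds plus 3 SD, cut at about 34% in these data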;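 also: 0% = IFN-gamma with DMSO and 100% = IFN-gamma with 300 µM nifuroxazide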
STAT1 activator – increases IFN-gamma driven STAT1 reporter signal | NIH 3T3 STAT1-luciferase reporter, luminescence; 100% = IFN-gamma alone, no compound | AID 932 | activation (% of control), % at 5.5 µM | 200,000 tested, 2.6% active;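 active = activation above the screen-wide mean activation plus 3 SD, cut at about 130% in these data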;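 also: raw ratio to IFN-gamma control signal so 100% means no change and 0% no light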
APP 5'UTR act – activates APP 5'UTR luciferase reporter | activation, % at 2 µM | 190,000 tested, 1% active | SH-SY5Y APP 5'UTR luciferase reporter, luminescence; zero percent = DMSO vehicle wells | AID 1276;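 active = activation above a set limit, based on mean plus 3 SD of controls, cut at about 140% in these data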
STAT3 inh – inhibitors of IL-6 induced STAT3 signaling; U3A cells, IL-6 STAT3-luciferase reporter, luminescence; host cell line lacks STAT1; inhibition, % at 5.5 µM; 190,000 tested, 0.89% active; AID 862;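 active = inhibition above the mean inhibition across all screened compounds plus 3 SD, cut at about 44% in these data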;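 also: 0% = DMSO only wells and 100% = 100 µM nifuroxazide control wells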
NF-kB expr up – compounds increasing NF-kB expression in human neuronal cells; NF-kB reporter expression; stronger effect = higher value; fold change at 12.5 µM; 190,000 tested, 1.6% active; AID 1239; in the data active = fold change above about 3.3
Starred values were filed as active, the others as inactive; . = not tested or not shown.

SMILES	STAT3 act	STAT1 inh	STAT1 activator	APP 5'UTR act	STAT3 inh	NF-kB expr up
O=C(CCCN1C(=O)/C(=C\c2cccc(Br)c2)SC1=S)Nc1cccnc1	96	11	90	5	10	.
CC(C)(C)n1ncc2c(=O)n(CC(=O)NCc3ccccc3)cnc21	105	-55	149*	168*	-2	3
Nc1nc(CN2CCN(c3ccccc3)CC2)nc(Nc2ccc(Cl)cc2)n1	86	9	89	5	21	0.7
Cc1ccc(-c2nc(N/N=C/c3ccncc3)c3ccccc3n2)cc1	25	78*	29	31	90*	2.4
CCCCC(=O)Nc1nnc(CCOC)s1	97	2	99	38	6	0.98
Fc1ccc(-n2ncc3c(SCc4cccnc4)ncnc32)cc1	77	-19	118	90	29	3.4*
COc1ccc(CNC(=O)C2CCN(S(=O)(=O)c3cccc4cccnc34)CC2)cc1	103	-1	101	23	-4	0.81
CCOC(=O)C1CCN(CCC(=O)Nc2ccc(C)cc2)CC1	101	-6	104	13	1	1.2
O=C(CSc1nc2ccccc2c(=O)n1NC(=O)c1ccccc1)c1ccc(Cl)cc1	104	-27	124	158*	-1	2
O=C(NC(=S)NCc1cccnc1)c1cc2ccccc2o1	96	-3	105	-15	10	1.2
Cc1ccc(S(=O)(=O)N2CCOCC2)cc1C(=O)OCC(=O)NC1CCS(=O)(=O)C1 (configuration not stated)	101	4	97	-7	2	1.4
CCOC(=O)c1c(NC(=O)CSc2c[nH]c3ccccc23)sc2c1CCC2	107	3	97	-14	-8	4*
N#Cc1sc2nc(-c3ccccc3)cc(-c3ccco3)c2c1N	91	-8	107	-17	13	1.2
CCOC(=O)c1oc2ccccc2c1NC(=O)c1ccc(Cl)s1	94	-3	103	-7	16	1.1
COc1ccc(OC)c(/C=C/C(=O)Nc2ccc3c(c2)CCC3)c1	96	-7	106	8	1	1.1
CCCC(=O)Nc1ccc(C#Cc2ccccc2)cc1	146*	-44	140*	121	-43	2.9
O=C(CO/N=C\c1ccccc1)Nc1ccccc1C(=O)N1CCOCC1	96	20	83	-10	8	1.1
CCCc1cc(=O)[nH]c(SCC(=O)Nc2ccc(Br)cc2Br)n1	102	0	100	4	1	1.2
Cc1cc(OCc2nc(-c3cccnc3)no2)c(C)cc1Br	99	3	99	.	5	1.1
O=C(NCCCCc1ccccc1)c1ccccc1	92	-8	110	-21	14	1.4
CCOC(=O)N1CCN(C(=O)c2cc(-c3ccc(OCC)cc3)nc3ccccc23)CC1	103	-51	146*	-78	-1	3.3*
Cc1ccc2nc(NC(=O)c3ccc(NS(=O)(=O)c4cccs4)cc3)sc2c1	96	-20	118	32	8	1.6
Cc1ccc2[nH]c(=O)cc(C(=O)OCC(=O)c3ccccc3)c2c1	109	-2	102	-8	-12	1.1
CCC(=O)Nc1cccc(C(=O)OCc2cccc([N+](=O)[O-])c2)c1	89	0	99	-6	19	1.2
Cc1ccccc1NC(=O)c1ccc([N+](=O)[O-])o1	94	-2	100	2	11	3.3*
SMILES	STAT3 act	STAT1 inh	STAT1 activator	APP 5'UTR act	STAT3 inh	NF-kB expr up
Cc1ccc(/C=C/C(=O)c2ccc(N3CCOCC3)cc2)s1	77	-37	135*	106	32	3.3
COc1cc(OC)cc(C(=O)Nc2ccc([N+](=O)[O-])cn2)c1	93	-2	102	10	11	1.4
Cc1occc1C(=O)N=Nc1c(O)n(C)c2ccccc12	121	-55	149*	112	-25	3
O=C(CSc1nc2ccccc2s1)N1c2ccccc2Sc2ccc(Cl)cc21	91	11	90	-2	11	1
Fc1cccc(-c2cc3nc4c(c(NCc5ccco5)n3n2)CCCC4)c1	92	-48	143*	166*	15	4.6*
Cc1ccc(Nc2nc(COC(=O)COc3ccc(C=O)cc3)cs2)cc1	102	-35	131*	32	-3	2.1
O=c1[nH]c(-c2ccco2)nc2sc3c(c12)CCCC3	95	-55	149*	154*	6	5.8*
Cc1cccc(OCCN2C(=O)c3ccccc3C2=O)c1	109	-46	140*	18	-5	1.9
CN(C)c1ccc(/C=C2/SC(=O)N(CCN=C3NS(=O)(=O)c4ccccc43)C2=O)cc1	110	-37	133*	35	-17	1.4
COC(=O)c1ccc(C(=O)NC(=S)Nc2nc3c(s2)CCCC3)cc1	107	-27	124	22	-2	1.7
CC(C)c1cc(C(=O)Nc2cccc(Cl)c2)no1	74	-26	124	187*	39	11*
CC(=O)Nc1ccc(Nc2nc(Cl)nc(Nc3ccc(NC(C)=O)cc3)n2)cc1	96	-4	102	-14	8	0.85
CC1(C)C(C=C(Cl)Cl)C1C(=O)Nc1ccc([N+](=O)[O-])cc1 (configuration not stated)	103	5	95	1	-4	0.66
Cc1cccc(-c2noc(-c3ccoc3C)n2)c1	100	-53	150*	105	0	2.1
COc1ccc(CCN(C)CC(O)c2ccccc2)cc1OC (configuration not stated)	99	1	96	8	6	1
Clc1ncccc1-c1nc2ccccc2s1	100	-26	124	30	2	1.8
COc1cc2cc3c(N)c(C(=O)NCc4ccco4)sc3nc2cc1OC	92	-51	146*	29	15	0.98
Cc1ccc(Nc2cc(-n3cccn3)ncn2)c(C)c1	103	-45	141*	128	-4	3.5*
O=S(=O)(c1ccccc1)N1CCN(c2nc3ccccc3s2)CC1	98	-6	105	14	8	1.3
Cc1cc(C)c(NC(=S)NC(=O)c2ccc(-c3ccccc3)cc2)c(C)c1	105	7	94	-1	0	0.7
CC(C)c1ccc(NC(=O)NN2CCOCC2)cc1	107	-53	146*	86	1	1.7
CN(C(=O)c1ccco1)c1nc2c(s1)CCCC2	78	-33	130*	162*	32	4.1*
CCCn1c(C)cc(C(=O)COc2ccc(C)nc2[N+](=O)[O-])c1C	86	-1	101	5	12	0.65
COc1ccc(-n2ncc3c(N4CCC(C(N)=O)CC4)ncnc32)cc1	121	-35	132*	102	-17	3.8*
CS(=O)c1ccccc1-c1nc(-c2ccc(Cl)cc2)no1 (configuration not stated)	92	-42	138*	34	11	2.1
O=C1C(C=NCCN2CCOCC2)=C(O)c2ccccc21	108	-37	133*	112	-5	2
CN(c1cccc(NC(=O)c2ccc(Cl)c(S(=O)(=O)Nc3ccccc3)c2)c1)S(C)(=O)=O	89	45*	67	-5	20	0.69
